The list is not random: actives were taken first. Their share in the collection is about 2.7%.
Rev-RRE block: disrupts HIV-1 Rev binding to RRE RNA | inhibition, % at 8 µM | Rev peptide-RRE RNA binding, FRET | actives 0.79% (n = 97,000) | AID 704;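 active = inhibition above the screen-wide mean plus 3 SD, cut at about 35% in these data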;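 also: 0% = median DMSO wells and 100% = median Neomycin B control wells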
Target sequence (P05866 whole entry, looked up): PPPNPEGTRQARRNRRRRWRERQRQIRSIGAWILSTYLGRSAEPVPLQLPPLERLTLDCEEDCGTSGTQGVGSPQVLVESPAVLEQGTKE
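System: Cy5-labelled duplex RRE RNA binding fluorescein-labelled HIV Rev peptide; Signal: fluorescein-to-Cy5 FRET, 480 nm excitation; Also added: labelled Rev peptide; Compound: one concentration, 8 µM nominal; Buffer or medium: HEPES pH 7.5 salt buffer with EDTA; Read-out: % inhibition of FRET ratio versus controls; Schedule: 5 min preincubation and 15 min binding, 25 °C.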
Plk1 PBD FP: blocks phosphopeptide binding to human Plk1 polo box domain. P53350. inhibition, %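 (tested at about 20 µM)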. Plk1 PBD phosphopeptide binding, fluorescence polarization. actives 0.13% (n = 97,000). AID 693; in the data active = inhibition above about 34%, passing the limit was not always enough
DAT uptake mod: modulates human dopamine transporter uptake under cocaine | Q01959 | LLC-PK1 hDAT cells, [14C]-dopamine uptake with cocaine IC80; actives deviate in either direction | B-score at 10 µM | actives 1.3% (n = 110,000);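 active = Z score or B-score, a plate-position-corrected score, falls beyond the plate's 99.7% confidence bounds, in either direction; inactive = both scores lie inside the 99.7% bounds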;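 also: scored against the spread of the other compound wells on the same plate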
LYP inh 2: LYP (human) phosphatase inhibition | Q9Y2R2 | recombinant LYP catalytic domain, DiFMUP fluorescence | inhibition, % at 2 µM | actives 0.21% (n = 96,000);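 active = inhibition at 2 µM at or above a set limit, the screen mean plus 3 SD, cut at about 24% in these data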;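 also: 0% = DMSO with enzyme and 100% = enzyme fully blocked by orthovanadate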
PTPN22 act: LYP (human) phosphatase activation. Q9Y2R2. recombinant LYP, DiFMUP fluorescence; 0 = plate median, 100 = signal doubled. activation, % at 2 µM. actives 0.11% (n = 96,000). AID 697;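 active = activation at 2 µM above a set limit, the mean plus 5 SD, cut at about 37% in these data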
PLK1 kinase inh: PLK1 (human) kinase inhibition | actives 0.53% (n = 97,000) | recombinant PLK1 kinase, TR-FRET peptide phosphorylation | inhibition, % at 10 µM;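 active = inhibition of 50% or more in the single-concentration screen; inactive = inhibition below 50%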;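 also: 0% = DMSO max control and 100% = H-89 dihydrochloride min control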
An asterisk follows results filed as active; nt = no result shown; [ ] = another dose, or the depositor's remark.

SMILES	Rev-RRE block	Plk1 PBD FP	DAT uptake mod	LYP inh 2	PTPN22 act	PLK1 kinase inh
COc1ccc(NC2CC(=O)N(C(C)C)C2=O)cc1 (stereo not given)	-7	10	-1.1	4	-4	54*
Cc1ccc(-c2nc(CS(=O)CC(=O)NCc3ccc(Cl)cc3)c(C)o2)cc1 (stereo not given)	6	11	-0.65	nt	nt	69*
Cc1ccc2[nH]c3c(c2c1)CN(C(=O)CN1CCN(Cc2ccc4c(c2)OCO4)CC1)CC3	4	11	0.17	-1	-1	-1
O=S(=O)(Nc1ncnc2sc3c(c12)CCC3)c1ccc(Cl)s1	10	-2	-2.4*	2	-5	-9
CC(C)OC(=O)c1ccc(N2C(=O)C3CC=CCC3C2=O)cc1 (stereo not given)	-3	23	0.39	-2	5	-5
COc1ccc(-c2nnn(CC(=O)NCCc3c[nH]c4ccccc34)n2)cc1OC	1	2	2.5	11	-10	-13
CCOC(=O)C1=C(O)/C(=C\c2ccc(CNC(=O)C(=O)Nc3ccccc3)o2)N=C1C	11	-25	-0.91	12	-11	-7
Cn1c(SCc2cc(=O)[nH]c3ccccc23)nnc1-c1ccc(Br)cc1	10	8	1.5	-3	5	-3
CCCC(=O)Nc1nnc(-c2ccc(Cl)s2)o1	7	7	nt	nt	nt	64*
CCN1CCN(Cc2ccc(NC(=O)c3ccc(C)c(NC(=O)c4csc(-c5ccncc5)n4)c3)cc2C(F)(F)F)CC1	nt	nt	1.8*	nt	nt	nt
Cc1nn(Cc2ccc(F)cc2)c(C)c1NC(=O)c1cnn2c1NC(c1ccccc1)CC2C(F)(F)F (stereo not given)	0	-12	0.092	6	-6	-6
Cc1cc(C)n2nc(SCn3nnc4ccccc4c3=O)nc2n1	6	-6	0.66	0	-3	-7
CCOC(=O)C1=C(C)NC(=O)NC1C(C)C (stereo not given)	nt	nt	-0.62	nt	nt	nt
CCn1nc(NC(=O)c2ccncc2)c2cc3ccc(C)cc3nc21	1	28	0.48	13	-13	0
Cc1c(C(=O)Nc2nccs2)sc2nc(-c3cccs3)cc(C(F)(F)F)c12	-2	3	0.094	-4	5	-7
CCCCN1C=C(C(=O)OC)C(c2ccccc2C(F)(F)F)C(C(=O)OC)=C1	9	-5	3.1*	5	-4	-16
CC(C)(C)NC(=O)CSc1nc(O)cc(=O)n1-c1ccccc1F	53*	-17	0.69	5	-8	-16
Cc1ccc(OCC(=O)N2CCN(c3nnc(-c4ccccc4)c4ccccc34)CC2)cc1	-1	-10	3*	-3	3	-8
OCCCc1nc2n(n1)C(c1ccccc1Cl)C=C(c1cccs1)N2 (stereo not given)	92*[fluorescence artefact?]	-4	0.11	10	-6	-11
O=C(N/N=C/c1cccc([N+](=O)[O-])c1)c1cc2c(ccc3ccccc32)o1	8	-2	nt	35*	-34	-6
Cc1nn(-c2ccccc2)c2sc(-c3n[nH]c(=S)o3)cc12	nt	nt	0.018	nt	nt	nt
CCn1c2ccccc2c2cc(NC(=O)c3cc(OC)c(OC)c(OC)c3)ccc21	-6	5	-0.87	2	1	-13
O=C(Nc1ccc(-c2nc3ccc(NC(=O)c4cccs4)cc3[nH]2)cc1)c1cccs1	1	-11	-0.018	29*	-32	-10
CCOC(=O)N1CCC(NC(=O)C2CCN(C(=O)N3CCOc4ccccc43)CC2)CC1	-3	18	-0.15	1	2	55*
O=C(CSc1ncc(-c2ccc(F)cc2)[nH]1)Nc1cccc(O)c1	3	10	-0.58	3	-5	30
SMILES	Rev-RRE block	Plk1 PBD FP	DAT uptake mod	LYP inh 2	PTPN22 act	PLK1 kinase inh
CN1CCc2nc(SCC(=O)Nc3ccc(Cl)cc3)c(C#N)cc2C1	13	-13	-0.0014	8	-9	53*
CNC(=O)CC(C(=O)O)c1ccc(OC(C)C)cc1 (stereo not given)	-2	3	0.31	-6	4	-10
COC(=O)CSC(C(=O)Nc1ccc(C)c(C)c1)c1ccccc1 (stereo not given)	2	-10	-0.41	-6	5	-11
Cc1ccc(-c2nc(Nc3ccccc3)n[nH]2)cc1	6	-11	-3*	-8	7	-11
CCOC(=O)C(NC(C)=O)(N1CCOCC1)C(F)(F)F (stereo not given)	6	14	1.8*	-19	17	-8
CC(/C=C(\NC(=O)c1ccccc1)C(=O)N=Nc1c(O)[nH]c2ccc(C)cc12)=C\c1ccccc1	12	-6	1.1	-2	-1	-6
CCOc1ccc(N2C(=O)CN=C2Nc2ccccc2Cl)cc1	0	-13	1.3	0	1	-6
O=C(CSc1nc2ccccc2c2nc3ccccc3n12)NCc1ccco1	0	10	1.5	30*	-25	2
CCOc1ccccc1NC(=O)CSc1nnc(-c2ccccc2Cl)n1Cc1ccco1	8	8	1.6	6	-8	-5
O=C(C1=C[C@H](c2csc3ccccc23)C[C@H](OCCCCO)O1)N1CCN(Cc2ccc3c(c2)OCO3)CC1	nt	nt	2.6*	nt	nt	nt
CCCNC(=O)c1ccccc1NC(=O)c1ccc(CSc2ccccc2)cc1	14	-29	1.9	4	0	-14
COc1ccc(OC)c(NC(=O)C(CCS(C)(=O)=O)NC(C)=O)c1 (stereo not given)	nt	nt	4.3*	nt	nt	nt
Cc1ccc(/C(N)=N/OC(=O)C23CC4CC(CC(C4)C2)C3)cc1	8	-5	-7.1*	-11	8	-8
O=C(O)c1nn(-c2ccccc2)ccc1=O	3	-9	-1.9	1	2	-10
CC(C)CC(NC(=O)OC(C)(C)C)c1cn([C@@H](Cc2ccc(O)cc2)C(=O)N2CCN(C(=O)OC(C)(C)C)CC2)nn1 (stereo not given in full)	nt	nt	-0.45	nt	nt	nt
Cc1ccc(C(=O)CSc2nnnn2C(C)C)c(C)c1	2	17	1.1	9	-6	-11
COc1cccc(-c2nc(CS(=O)CC(=O)NC3CCCC3)c(C)o2)c1 (stereo not given)	1	15	0.013	nt	nt	66*
CC1CCCN(S(=O)(=O)c2ccc(S(=O)(=O)NC(C)c3cccs3)cc2)C1 (stereo not given)	13	-11	-0.063	2	-2	-6
O=C(Nc1ccc2nc(-c3cccs3)[nH]c2c1)c1cccs1	10	9	-0.0036	-3	2	-8
O=C(O)C1=C[C@H](c2ccc(C(F)(F)F)cc2)C[C@H](OCCCCO)O1	nt	nt	-0.0077	nt	nt	nt
Nc1c(N2CCCC2)cc(Cl)c2nonc12	41*	-41	-2.2	4	-3	7
Cc1cccc(NC(=O)CSc2nnc(CSc3nc(C)cc(C)n3)n2Cc2ccco2)c1	3	3	2.8*	-3	2	-1
CC(C)C(OC(=O)c1ccco1)C(=O)NC1CCCCC1 (stereo not given)	-1	20	0.88	-11	7	-11
Cc1cccc(S(=O)(=O)c2c(N)n(/N=C/c3cccnc3)c3nc4ccccc4nc23)c1	0	-20	3.2*	5	-6	-25
Cc1ccc2nc(N3CCN(C=O)CC3)nc(-c3ccccc3)c2c1	6	-37	2.8*	6	-7	-13

Screening results as filed in PubChem.
